The test system of assay [1] is Rattus norvegicus. The assay is described as follows: Hypotensive response (systolic blood pressure) was determined at 30 minutes for a dose of 10 mg/kg administered and 1 mL of corn oil in rat. Format: functional, Artery. The method in brief:
(§1)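 Male Sprague–Dawley rats (250-350 g), femoral artery cannulated under sodium pentobarbital (35 mg/kg ip), restrained supine. Heparin–saline injected into the cannula before recording. Single oral gavage dose in corn oil. Systolic and diastolic pressure taken 30 min after dosing, given as mean (±SE) percent decrease from base line, base line being pressure of animals given 1 mL corn oil.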

For assay [2], the system named is Rattus norvegicus. Nature of the assay: Hypotensive response (diastolic blood pressure) was determined at 30 minutes for a dose 10 mg/kg administered and 1 mL of corn oil in rat. The class given is functional, Artery. In a few lines: as §1
For assay [3], the system named is Rattus norvegicus. Nature of the assay: Hypotensive response for decrease in blood pressure was determined for a dose 15 mg/kg of in rat. The class given is functional. The method in brief: (§2)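 Male Sprague–Dawley rats (250-350 g), femoral artery cannulated under sodium pentobarbital (35 mg/kg ip); pressure recorded by transducer after recovery from anesthesia. Oral gavage in under 1 mL corn oil, doses 1-90 mg/kg; vehicle controls got 1 mL corn oil. Recorded continuously for 30 min, then at intervals. Result is mean (±SE) percent decrease in […] from post-anesthesia base line over the first hour.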

Assay [4] concerns Rattus norvegicus. The assay is described as follows: Hypotensive response for decrease in blood pressure was determined for a dose 45 mg/kg of in rat. The class given is functional. The method in brief: as §2
The subject of assay [5] is Rattus norvegicus. Nature of the assay: Hypotensive response for decrease in blood pressure was determined for a dose 90 mg/kg of in rat. Format: functional. The method in brief:
as §2

The subject of assay [6] is Rattus norvegicus. The assay is described as follows: Hypotensive response for decrease in blood pressure was determined for a dose 10 mg/kg of in rat. Format: functional. The method in brief: as §2
The subject of assay [7] is Rattus norvegicus. Nature of the assay: Hypotensive response for decrease in blood pressure was determined for a dose 1 mg/kg of in rat. Format: functional. In a few lines:
as §2

For assay [8], the system named is Rattus norvegicus. Nature of the assay: Hypotensive response for decrease in blood pressure was determined for a dose 25 mg/kg of in rat. Format: functional. The method in brief:
as §2

Assay [9] has as its system Rattus norvegicus. Nature of the assay: Hypotensive response for decrease in blood pressure was determined for a dose 3 mg/kg of in rat. The class given is functional. In a few lines: as §2
Assay [10] relates to Rattus norvegicus. Nature of the assay: Hypotensive response for decrease in blood pressure was determined for a dose 0 mg/kg + 1 mL corn oil in rat. Format: functional. In a few lines:
as §2

In the case of `[O-]c1n[n+](-c2ccc(Cl)cc2)no1`, the “Decrease in blood pressure” value in assay [1] stood at 47%; in [2], 47.9%.

For `[O-]c1n[n+](-c2ccc(Cl)c(Cl)c2)no1`, the “Decrease in blood pressure” value in assay [1] came out at 31.7%; in assay [2] it was 30.9%.

Regarding `[O-]c1n[n+](-c2c(Cl)cccc2Cl)no1`, the “Decrease in blood pressure” value in assay [1] worked out at 11.5%; in assay [2], 8.3%.

Turning to `O=[N+]([O-])c1ccc(-[n+]2noc([O-])n2)cc1`, the “Decrease in blood pressure” value in assay [1] is 24.8%; in assay [2] it was 23.8%.

For `[O-]c1n[n+](-c2ccccc2)no1`, the “Decrease in blood pressure” value was 51.7% in assay [1] and 52.3% in assay [2].

`COc1ccc(-[n+]2noc([O-])n2)cc1`: the “Decrease in blood pressure” value in [1] came out at 22.2%; in assay [2], 20%.

On to `Cc1ccc(-[n+]2noc([O-])n2)cc1`, for which the “Decrease in blood pressure” value in assay [3] stood at 37.6%; in [4], 53%; in assay [5], 75.3%; in [6], 28%; in assay [7], 13.9%; in assay [1], 28.5%. The “Decrease in blood pressure” value amounted to 48.1% in assay [8], 23.5% in [9], 27.5% in assay [2] and 0% in assay [10].
